Measurements of several laboratories.
Target: MAP/microtubule affinity-regulating kinase 4 (MARK4, Homo sapiens, UniProt Q96L34)
One construct used (Q96L34 1-752): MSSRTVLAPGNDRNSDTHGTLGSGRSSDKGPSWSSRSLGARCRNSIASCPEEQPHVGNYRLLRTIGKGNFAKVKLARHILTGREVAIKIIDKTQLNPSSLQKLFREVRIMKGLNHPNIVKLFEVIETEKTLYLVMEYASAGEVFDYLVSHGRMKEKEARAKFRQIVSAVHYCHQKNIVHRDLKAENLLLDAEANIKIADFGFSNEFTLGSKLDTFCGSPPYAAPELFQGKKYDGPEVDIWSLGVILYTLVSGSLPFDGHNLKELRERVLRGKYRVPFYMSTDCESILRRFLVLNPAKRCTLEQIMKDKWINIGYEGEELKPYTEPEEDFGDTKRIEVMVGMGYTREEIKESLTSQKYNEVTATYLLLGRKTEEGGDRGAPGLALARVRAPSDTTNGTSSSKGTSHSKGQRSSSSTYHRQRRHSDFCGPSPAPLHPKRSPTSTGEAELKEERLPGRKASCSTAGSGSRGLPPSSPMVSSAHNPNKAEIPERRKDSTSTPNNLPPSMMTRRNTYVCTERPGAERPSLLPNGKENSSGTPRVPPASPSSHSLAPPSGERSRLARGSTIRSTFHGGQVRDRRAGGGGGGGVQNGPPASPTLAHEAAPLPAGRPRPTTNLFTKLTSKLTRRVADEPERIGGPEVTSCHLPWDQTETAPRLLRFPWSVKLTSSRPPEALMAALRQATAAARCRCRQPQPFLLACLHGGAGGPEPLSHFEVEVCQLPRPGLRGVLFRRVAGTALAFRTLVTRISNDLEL

| SMILES | assay | setting | remaining binding |
| --- | --- | --- | --- |
| CN(C)c1ncc(F)c(-c2cnn3ncccc23)n1 | binding | 1 µM | 100% |
| CNC(=O)[C@@H]1CC[C@@H](n2c(-c3ccc4cnccc4c3)nc3ccc(C(=O)NCc4cccc(C(N)=O)c4)cc32)C1 | binding, competition with immobilised ligand | 1 µM | 98% |
| CN(C)c1nccc(-c2cnc3ncccn23)n1 | binding | 1 µM | 93% |
| CC(=O)Nc1c(C(C)=O)c(=O)n(C)c2nc(-c3ccc(Cl)cc3Cl)c(-c3ccc(Cl)cc3)cc12 | cell-free assay, competition with immobilised ligand | 1 µM | 100% |
| N[C@H]1CCN(c2nccc(-c3cnn4ncccc34)n2)C1 | binding | 1 µM | 100% |
| FC(F)(F)c1ccc2c(c1)nc(-c1cccnc1)n2C1CC1 | cell-free assay, competition with immobilised ligand | 1 µM | 100% |
| Nc1ncc2c(n1)-c1c([nH]c3ccc(C#CC4CC4)cc13)CCCC2 | binding, competition with immobilised ligand | 1 µM | 100% |
| COc1cc(-c2cn(C3CCc4ccccc4N(CC(F)(F)F)C3=O)nn2)ccc1-n1ccc(C)n1 (centres unmarked) | cell-free assay, competition with immobilised ligand | 1 µM | 100% |
| O=C(c1ccc(Nc2ncc(Cl)c(-c3cc4ccccc4s3)n2)cc1)N1CCC(N2CCCC2)CC1 | binding, competition with immobilised ligand | 1 µM | 28% |
| Cc1cnn2ncc(-c3ccnc(N(C)C)n3)c2c1 | binding | 1 µM | 91% |
| O=C(O)c1cc(-c2ccc(C3CCNCC3)cc2)c2ccc(-c3ccc(C(F)(F)F)cc3)cc2c1 | cell-free assay, competition with immobilised ligand | 1 µM | 100% |
| O=C(NCCCN1CCOCC1)c1ccc(Nc2ncc(Cl)c(-c3ccc(Cl)s3)n2)cc1 | binding, competition with immobilised ligand | 1 µM | 24% |
| COc1cnc(Nc2cccc(S(N)(=O)=O)c2)nc1N1CCN(c2ccccc2)CC1 | binding, competition with immobilised ligand | 1 µM | 86% |
| CN(c1nccc(-c2cnn3ncccc23)n1)C1CC1 | binding | 1 µM | 76% |
| CCCOc1ccc([C@H]2[C@H](C(=O)O)[C@@H](c3ccc4c(c3)OCO4)CN2CC(=O)Nc2c(CC)cccc2CC)cc1 | cell-free assay, competition with immobilised ligand | 1 µM | 97% |
| O=C(NCC1CCOCC1)c1n[nH]cc1NC(=O)c1c(F)cccc1F | binding, competition with immobilised ligand | 1 µM | 98% |
| O=C(c1ccc(Nc2ncc(Cl)c(-c3ccc(Cl)s3)n2)cc1)N1CCC(N2CCCC2)CC1 | binding, competition with immobilised ligand | 1 µM | 23% |
| F[C@@H]1CCN(c2nccc(-c3cnn4ncccc34)n2)C1 | binding | 1 µM | 100% |
| c1cncc(-c2cccc(Nc3nccc(NC4CCCCC4)n3)c2)c1 | binding, competition with immobilised ligand | 10 µM | 80% |
| CNCc1ccccc1-c1csc([C@@H](C)Nc2nc(C)nc3cc(OC)c(OC)cc23)c1 | cell-free assay, competition with immobilised ligand | 1 µM | 100% |
